Data set [1] in a line: Cytotoxicity against human Huh7-J20 cells assessed as decrease in cell viability at 1.56 to 75 uM after 72 hrs by MTT assay. Format: cell-based. The procedure, abridged:
(§1)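 Uninfected Huh7-J17, Huh7-J20 or Huh-7.5 cells incubated with compound, then viability read by MTT. Time stated as 72 h for Huh7-J20 and Huh7-J17, and 48 h for Huh-7.5. Results expressed relative to DMSO-treated cells (100%); CC50 from the dose-response curve.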

Data set [2] concerns Hepatitis C virus. Put plainly: Antiviral activity against HCV genotype 2a JFH1 infected in human Huh7-J20 cells assessed as inhibition of viral RNA replication at 1.56 to 75 uM after 72 hrs by SEAP reporter assay. Format: functional, organism-based. As to conditions: Hepacivirus hominis, JFH-1. In outline: (§2)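 Huh7-J20 SEAP reporter cells, infected with JFH-1 HCVcc, read-out SEAP chemiluminescence in supernatant after 72 h. Model 1: 1 h compound pretreatment, 3 h infection with compound, then compound-free medium. Model 2: same, with compound kept for the full 72 h. Model 3: 3 h infection, compound added afterwards only. DMSO control; three experiments.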

The nature of data set [3]: Selectivity index, ratio of CC50 for SK6 cells to IC50 for CSFV. The format is toxicity. The conditions noted are these: pig, read-out: Ratio CC50/IC50. In outline: (§3)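 Selectivity index is CC50/IC50, taken from the cell viability assay (SK6 by MTS, Huh-7.5 by MTT) and the matching pseudo-plaque reduction assay.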
A short description of data set [4]: Effect on actin levels in human Huh7.5 cells at 3.12 to 75 uM under reducing condition after 48 hrs by Western blot method. The format is ADME, cell-based. In outline:
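Huh-7.5 cells infected with HCV (MOI 0.1), washed after 1–6 h, then treated with inhibitor. Lysed in RIPA buffer with protease inhibitors after 48 h (methods; legend gives 72 h p.i.). 20 µg protein run on reducing SDS-PAGE; Western blot probed with anti-E1 mAb (1:2000) and anti-actin (1:1000).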

Data set [5] deals with Hepatitis C virus. Briefly: Antiviral activity against HCV infected in human Huh7-J17 cells assessed as inhibition of viral RNA replication at 75 uM after 72 hrs by bright-glo luciferase reporter assay relative to control. Format: functional, Hepacivirus hominis. In outline: (§4)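 Huh7-J17 replicon cells seeded in 96-well plates together with compound, DMSO or sofosbuvir and incubated 72 h. Cells lysed and luciferase read with Bright-Glo. Values expressed as % of DMSO-treated cells; IC50 from dose-response fit; three experiments.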

Data set [6] deals with Hepatitis C virus. Briefly: Antiviral activity against HCV genotype 2a JFH1 infected in human Huh7-J20 cells assessed as inhibition of viral assembly at 1.56 to 75 uM after 72 hrs by SEAP reporter assay. The format is functional, organism-based. The conditions noted are these: Hepacivirus hominis, JFH-1. In outline: as §2
Data set [7] can be described thus: Cytotoxicity against SK6 cells assessed as reduction in cell viability after 2 days by MTS method. Format: cell-based, Sus scrofa. The conditions noted are these: pig. The procedure, abridged: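 SK6 viability by MTS (CellTiter 96 AQueous) assay; CC50 is the concentration reducing viability by 50%, taken from the dose-response curve.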
Data set [8] relates to Hepatitis C virus. Put plainly: Antiviral activity against HCV Jc1/JFH infected in human Huh7.5 cells assessed as reduction of pseudo-plaque formation after 72 hrs by immunoperoxidase monolayer assay. The format is functional, organism-based. The procedure, abridged:
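Huh-7.5 cells seeded at 1.5 × 10^4 per well, infected next day with Jc1/JFH HCVcc (genotype 2a) at MOI 0.1 for 3 h. Virus removed, medium with compound added; 72 h later cells fixed in cold methanol, permeabilized (0.5% Triton X-100), stained with anti-core antibody (1:300), HRP secondary. Pseudo-plaques counted by microscopy against untreated infected control; IC50 at 50% plaque reduction; three independent experiments.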

A short description of data set [9]: Effect on actin levels in SK6 cells at 3.75 to 30 uM under non-reducing condition after 48 hrs by Western blot method. Format: ADME, cell-based, Sus scrofa. The conditions noted are these: pig.
A short description of data set [10]: Cytotoxicity against human Huh7.5 cells assessed as reduction in cell viability after 72 hrs by MTT method. Format: cell-based.
Data set [11] has as its system Classical swine fever virus. Briefly: Inhibition of CSFV glycosyltransferase in SK6 cells assessed as downregulation of viral E2 levels under non-reducing condition after 48 hrs by Western blot method. The format is cell-based.
Data set [12] is described as follows: Selectivity index, ratio of CC50 for Huh7.5 cells to IC50 for HCV Jc1/JFH. Format: toxicity. As to conditions: human, read-out: Ratio CC50/IC50. The procedure, abridged: as §3
Data set [13] relates to Hepatitis C virus. Put plainly: Antiviral activity against HCV genotype 2a JFH1 infected in human Huh7-J20 cells assessed as inhibition of viral entry at 1.56 to 75 uM pretreated for 1 hr with cells followed by viral infection for 3 hrs and subsequent compound washout measured after 72 hrs by SEAP reporter assay. As to conditions: Hepacivirus hominis, JFH-1. The format is functional, organism-based. The procedure, abridged:
as §2

The test system of data set [14] is Hepatitis C virus. Put plainly: Antiviral activity against HCV Jc1/JFH infected in human Huh7.5 cells assessed as downregulation of NS5B gene expression after 48 hrs by RT-PCR method. The format is functional, organism-based. As to conditions: Hepacivirus hominis. The procedure, abridged:
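Huh-7.5 cells infected with HCV (MOI 0.1) for 4 h, washed, then cultured with compound for 48 h. Total RNA isolated; 1 µg reverse-transcribed with an NS5B-specific reverse primer, then PCR for NS5B. Band densitometry expressed as % of untreated infected control.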

The subject of data set [15] is Hepatitis C virus. Briefly: Antiviral activity against HCV genotype 2a JFH1 infected in human Huh7-J20 cells assessed as inhibition of complete viral life cycle at 1.56 to 75 uM pretreated for 1 hr with cells followed by viral infection for 3 hrs and subsequent addition of fresh medium with compound measured after 72 hrs by SEAP reporter assay. Format: functional, organism-based. The conditions noted are these: Hepacivirus hominis, JFH-1. The procedure, abridged:
as §2

Data set [16] in a line: Cytotoxicity against human Huh7-J17 cells assessed as decrease in cell viability after 72 hrs by MTT assay. Format: cell-based. The procedure, abridged:
as §1

Data set [17] relates to Classical swine fever virus. Briefly: Antiviral activity against CSFV infected in SK6 cells assessed as reduction of pseudo-plaque formation after 2 days by immunoperoxidase monolayer assay. Format: functional, organism-based. The conditions noted are these: 48 h.
Data set [18] concerns Hepatitis C virus. Briefly: Antiviral activity against HCV infected in human Huh7-J17 cells assessed as inhibition of viral RNA replication after 72 hrs by bright-glo luciferase reporter assay. The format is functional, organism-based, Hepacivirus hominis. The procedure, abridged: as §4

Structures are written as SMILES. Activity calls are given as the source filed them. No cut-off for these calls is given here.

Regarding `CC(=O)OC[C@H]1O[C@@H](Sc2ccc(NC(=O)[C@H]3O[C@@H](n4ccc(=O)[nH]c4=O)[C@H](O[Si](C)(C)C(C)(C)C)[C@@H]3O[Si](C)(C)C(C)(C)C)cn2)[C@H](OC(C)=O)[C@@H](OC(C)=O)[C@H]1OC(C)=O`, the Activity entry in [1] was “Non-Toxic”; in [4], “Non-Toxic”; in data set [7] (48 h), “Dose-dependent effect”; in [8] (Hepacivirus hominis), “Dose-dependent effect”; in data set [9], “Non-Toxic”; in [14], “Dose-dependent effect”. In addition, the inhibition result in [2], in [6] and in data set [15] was “Active” in each case. For the same compound, the results for the selectivity ratio in [3] and in data set [12] were 25.2 and 24.7, respectively. For the same compound, the inhibition at 75 µM in [5] was determined as 90%. Moreover, the CC50 at 48 h in data set [7] (SK6 cells) worked out at 151 µM. The IC50 in [8] (Huh7.5, 72 h) came to 7 µM; in [17], 6 µM; in data set [18] it was 3.74 µM. For the same compound, the CC50 at 72 h worked out at 173 µM in data set [10] and 245 µM in data set [16]. Moreover, the inhibition result in data set [11] was “Dose-dependent effect”. Moreover, the inhibition result in data set [13] was “inactive”.

The values above are taken from ChEMBL document CHEMBL4138118, “Novel thioglycosyl analogs of glycosyltransferase substrates as antiviral compounds against classical swine fever virus and hepatitis C virus” (Eur J Med Chem, 2017).
